Consider 19 compounds from ChEMBL document CHEMBL1147741, “Chroman/catechol hybrids: synthesis and evaluation of their activity against oxidative stress induced cellular damage” (J Med Chem, 2006).

Each structure is given as a SMILES string.

A word on the EC50: it is the concentration needed to bring the measured effect to its halfway point. A higher EC50 goes with a need for much substance. Usually IC50 stands for the concentration needed to halve the response being measured.

Assay [1] concerns Radical scavenging activity. Nature of the assay: Antioxidant potency assessed chemically. In kind it is functional. In a few lines: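 TEAC determined by the Rice-Evans and Miller method, using 0.3 mM trolox solution with data normalized to 1.0 mM trolox.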
The test system of assay [2] is HT-22. Kind of assay: Inhibition of glutamate-induced oxytosis of mouse hippocampal HT22 cells. In kind it is functional, cell-based. In outline:
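HT22 cells were plated at 4000 per well in phenol-red-free DMEM-HEPES with dextran-charcoal-treated FBS for 24 h. Serial compound dilutions were added with or without 5 mM glutamate for 24 h at 37 °C, and viability was read by MTT formazan conversion. EC50 is the concentration giving glutamate-exposed viability 50% of non-exposed cells; 3-7 independent experiments, mean ± SEM.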

The subject of assay [3] is Jurkat. Kind of assay: Activity against hydrogen peroxide induced DNA damage in Jurkat T cells. In kind it is functional, cell-based, Homo sapiens. In a few lines:
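Jurkat T cells (1.5 × 10⁵ per well, RPMI 1640 with 10% FCS) were preincubated 1 h at 37 °C, given compound 30 min before glucose oxidase (60 ng, about 11.8 µM H₂O₂/min), and exposed 10 min. Alkaline comet assay followed: lysis, unwinding at pH >13 for 40 min, electrophoresis at 1 V/cm for 30 min, Hoechst 33342 staining, visual scoring of 100 nucleoids. IC50 is the concentration halving strand breakage.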

[4] abbreviates: Homo sapiens, Jurkat, read-out: IC50.

The compound `Cc1c(C)c2c(c(C)c1O)CCC(C)(C(=O)NCCN1CCN(C(=O)/C=C/c3ccc(O)c(O)c3)CC1)O2` (stereo unspecified) yielded an Activity in assay [1] of 6.24 µM. For the same compound, the midpoint of the response in assay [2], the EC50, lay at 6.35 µM. Also, the IC50 in assay [3] (setting [4]) was found to be 20 µM.
In turn, `O=c1c(O)c(-c2ccc(O)c(O)c2)oc2cc(O)cc(O)c12` [QUERCETIN] had an Activity in assay [1] of 4.3 µM. Moreover, the EC50 in assay [2] was determined as 2.98 µM. Further, the IC50 in assay [3] (setting [4]) was found to be 5 µM.
Turning to `COc1ccc(/C=C/c2c3c(c(C)c(C)c2OC)OC(C)(C)CC3)cc1OC`, the EC50 in assay [2] was > 10 µM.
Compound `COc1ccc(CCc2c3c(c(C)c(C)c2OC)OC(C)(C)CC3)cc1OC` came in with an Activity in assay [1] of 0.05 µM. For the same compound, the EC50 in assay [2] worked out at 4.59 µM. Further, the IC50 result in assay [3] (jurkat) is “Not Active”.
Consider `COc1ccc(C#Cc2c(O)c(C)c(C)c3c2CCC(C)(C)O3)cc1OC`, for which the EC50 in assay [2] was > 10 µM.
For `Cc1c(C)c2c(c(C)c1O)CCC(C)(C(=O)NCCNCCNC(=O)/C=C/c1ccc(O)c(O)c1)O2` (stereo unspecified), the Activity in assay [1] turned out to be 6.33 µM. Besides, in assay [2], the 50% effective concentration (EC50) was > 10 µM. In addition, the IC50 in assay [3] (setting [4]) was found to be 50 µM.
The like results for `Cc1c(C)c2c(c3c1OC(c1ccc(O)c(O)c1)C3)CCC(C)(C)O2` (stereo unspecified) were, in that order, 5.9 µM, 1 µM and 10 µM.
`Cc1c(C)c2c(c(C)c1O)CCC(C)(C(=O)N1CCN(C(=O)/C=C/c3ccc(O)c(O)c3)CC1)O2` (stereo unspecified) had an Activity in assay [1] of 6.55 µM. In assay [2], this compound showed an EC50 of 1.48 µM. For the same compound, the IC50 in assay [3] (setting [4]) was determined as 50 µM.
With `Cc1c(C)c2c(c(C)c1O)CCC(C)(C(=O)O)O2` (stereo unspecified) [TROLOX], the Activity in assay [1] was determined as 1 µM. The IC50 entry in assay [3] (jurkat) is on record as “Not Active”.
Compound `COc1c(C)c(C)c2c(c1NC(=O)/C=C/c1ccc(O)c(O)c1)CCC(C)(C)O2` returned an Activity in assay [1] of 6.53 µM. For the same compound, in assay [2], the EC50 is > 10 µM. Also, in assay [3] (setting [4]), the IC50 came out at 20 µM.
The compound `COc1ccc(/C=C/C(=O)N2CCN(C(=O)C3(C)CCc4c(C)c(O)c(C)c(C)c4O3)CC2)cc1OC` (stereo unspecified) yielded an Activity in assay [1] of 1.26 µM. The EC50 in assay [2] was determined as 0.65 µM. Further, the IC50 entry in assay [3] (jurkat) is recorded as “Not Active”.
As to `Cc1c(C)c2c(c(C)c1O)CCC(C)(C(=O)NCCNC(=O)/C=C/c1ccc(O)c(O)c1)O2` (stereo unspecified), in assay [1], the Activity was 6.5 µM. The EC50 in assay [2] was found to be 7.36 µM. Further, in assay [3] (setting [4]), the IC50 came to 75 µM.
Compound `O=C(O)/C=C/c1ccc(O)c(O)c1` [CAFFEIC ACID] came in with an Activity in assay [1] of 1.2 µM. Besides, the IC50 result in assay [3] (jurkat) was “Not Active”.
With `COc1c(C)c(C)c2c(c1CCc1ccc(O)c(O)c1)CCC(C)(C)O2`, the Activity in assay [1] turned out to be 1.6 µM. Moreover, the EC50 in assay [2] was determined as 1.17 µM. For the same compound, the IC50 in assay [3] (setting [4]) stood at 10 µM.
Turning to `COc1c(C)c(C)c2c(c1CNC(=O)/C=C/c1ccc(O)c(O)c1)CCC(C)(C)O2`, the Activity in assay [1] was determined as 3.8 µM. In assay [2], this compound gave an EC50 of 2.15 µM. Besides, the half-inhibitory concentration (IC50) in assay [3] (setting [4]) worked out at 1 µM.
On to `COc1c(C)c(C)c2c(c1C)CCC(C)(C(=O)N1CCN(C(=O)/C=C/c3ccc(O)c(O)c3)CC1)O2` (stereo unspecified), for which the Activity in assay [1] was determined as 6.12 µM. For the same compound, the EC50 in assay [2] was 2.11 µM. Further, the half-maximal inhibitory concentration (IC50) in assay [3] (setting [4]) is 50 µM.
For `Cc1c(C)c2c(c(NC(=O)/C=C/c3ccc(O)c(O)c3)c1O)CCC(C)(C)O2`, in that order: 4.28 µM, 1.23 µM and 5 µM.
Consider `Cc1c(C)c2c(c(CCc3ccc(O)c(O)c3)c1O)CCC(C)(C)O2`, for which the Activity in assay [1] is 3.74 µM. Besides, the 50% effective concentration (EC50) in assay [2] was found to be 0.93 µM. Moreover, in assay [3] (setting [4]), the half-inhibitory concentration (IC50) was 5 µM.
`Cc1c(C)c2c(c(C)c1O)CCC(C)(CNC(=O)/C=C/c1ccc(O)c(O)c1)O2` (stereo unspecified) yielded an Activity in assay [1] of 6.53 µM. Besides, the EC50 in assay [2] is 1.14 µM. Moreover, the IC50 in assay [3] (setting [4]) came to 25 µM.
